Reference: ChEMBL document CHEMBL1127542, “Inhibitors of acyl-CoA:cholesterol O-acyl transferase (ACAT) as hypocholesterolemic agents. 8. Incorporation of amide or amine functionalities into a series of disubstituted ureas and carbamates. Effects on ACAT inhibition in vitro and efficacy in vivo” (J Med Chem, 1994)
Activity calls are given as the source filed them. No cut-off for these calls is given here.

Columns and labels:
Rattus norvegicus [1] = test: The compound at a dose of 50 mg/kg is evaluated for percent change in High Density Lipoprotein (HDl) level in chronic cholesterol fed rat screen; format: functional
Summary of the method: (§1)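 Chronic model: rats fed the high-fat, high-cholesterol diet for 14 days. In the second week, 50 mg/kg given daily by gavage in carboxymethylcellulose/Tween-20 aqueous vehicle. Plasma HDL and non-HDL cholesterol expressed as % change versus control. Body-weight gain monitored. ANOVA with Fisher's multiple range test, p<0.05.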

Rattus norvegicus [2] = test: The compound at a dose of 50 mg/kg is evaluated for percent change in Non-High Density Lipoprotein level in chronic cholesterol fed rat screen; format: functional; summary of the method: as §1
Rattus norvegicus [3] = organism: Rattus norvegicus; test: Percent change in total cholesterol in cholic acid (0.5%)-cholesterol (1.5%)-peanut oil (5.5%)-fed rats; format: functional
Summary of the method: (§2)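 Acute screen: rats given a single gavage dose, 50 mg/kg standard unless noted, suspended in carboxymethylcellulose plus Tween-20 in water, then a single high-fat, high-cholesterol meal (0.5% cholic acid, 1.5% cholesterol, 5.5% peanut oil). Overnight rise in plasma total cholesterol measured as % change versus control. Stomachs checked for food. ANOVA with Fisher's multiple range test, p<0.05.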

[4] = target: Sterol O-acyltransferase 1 (Oryctolagus cuniculus); test: In vitro inhibition of rabbit intestinal acyl coenzyme A:cholesterol acyltransferase using [1-14C]oleolyl-CoA
Rattus norvegicus [5] = test: The compound at a dose of 50 mg/kg is evaluated for percent change in NON-High Density Lipoprotein level in chronic cholesterol fed rat screen; format: functional; summary of the method: as §1
Rattus norvegicus [6] = test: Percent change in total cholesterol in cholic acid (0.5%)-cholesterol (1.5%)-peanut oil (5.5%)-fed rats (50 mg/kg was administered as the standard dose); No change; format: functional, organism-based; summary of the method: as §2
Rattus norvegicus [7] = test: The compound at a dose of 50 mg/kg is evaluated for percent change in High Density Lipoprotein (HDl) level in chronic cholesterol fed rat screen; No change; format: functional, organism-based; set-up: dose 50 mg/kg; summary of the method: as §1
[8] = target: T1, Sterol O-acyltransferase 1 (Rattus norvegicus, UniProt O70536); test: In vitro inhibition of rat intestinal acyl coenzyme A:cholesterol acyltransferase using [1-14C]oleolyl-CoA
T1 sequence (O70536 whole entry): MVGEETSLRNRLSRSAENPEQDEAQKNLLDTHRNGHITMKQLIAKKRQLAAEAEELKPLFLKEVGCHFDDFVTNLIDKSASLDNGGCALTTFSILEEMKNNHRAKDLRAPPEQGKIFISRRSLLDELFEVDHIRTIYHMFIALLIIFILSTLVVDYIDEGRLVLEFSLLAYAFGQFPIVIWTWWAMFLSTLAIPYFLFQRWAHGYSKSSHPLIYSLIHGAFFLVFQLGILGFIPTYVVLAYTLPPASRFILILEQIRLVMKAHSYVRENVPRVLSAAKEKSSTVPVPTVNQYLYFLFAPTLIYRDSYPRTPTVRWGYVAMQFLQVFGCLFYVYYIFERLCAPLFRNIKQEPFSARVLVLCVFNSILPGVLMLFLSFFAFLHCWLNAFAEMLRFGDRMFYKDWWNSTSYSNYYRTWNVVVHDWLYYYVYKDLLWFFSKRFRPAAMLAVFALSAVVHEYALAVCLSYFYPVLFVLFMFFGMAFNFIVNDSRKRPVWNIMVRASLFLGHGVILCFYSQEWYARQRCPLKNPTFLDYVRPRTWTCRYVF

Rattus norvegicus [9] = test: The compound at a dose of 50 mg/kg is evaluated for percent change in High Density Lipoprotein (HDL) level in chronic cholesterol fed rat screen; format: functional; summary of the method: as §1

IC50 [4] | SMILES | Change (Rattus norvegicus [3]) | Change (Rattus norvegicus [6]) | other results
130 nM | CC(C)c1cccc(C(C)C)c1NC(=O)NCC(NC(=O)c1cccc[n+]1[O-])c1ccccc1 (stereo not given) | -44% | – | Change (Rattus norvegicus [1]): 70%; Change (Rattus norvegicus [2]): -31%
120 nM | CC(C)c1cccc(C(C)C)c1NC(=O)NCC(NCc1ccccc1O)c1ccccc1 (single isomer, unassigned; (-)) | -50% | – | Change (Rattus norvegicus [1]): 40%; Change (Rattus norvegicus [5]): 3%
45 nM | CCCCCCCCCCCCNC(CNC(=O)Nc1c(C(C)C)cccc1C(C)C)c1ccccc1 (racemic) | -45% | – | Change (Rattus norvegicus [1]): 29%; Change (Rattus norvegicus [2]): 27%
150 nM | CCCCCCC(=O)NC(CNC(=O)Nc1c(C(C)C)cccc1C(C)C)c1ccccc1 (stereo not given) | – | inactive | –
2800 nM | CCOC(=O)N1CCN(CCCCCC(=O)NC(CNC(=O)Nc2c(C(C)C)cccc2C(C)C)c2ccccc2)CC1 (stereo not given) | – | inactive | –
1200 nM | CC(C)c1cccc(C(C)C)c1NC(=O)NCC(NC(=O)c1c(Cl)cccc1Cl)c1ccccc1 (stereo not given) | – | inactive | –
> 5000 nM | CC(C)c1cccc(C(C)C)c1NC(=O)NCC(NC(=O)CCCCCN)c1ccccc1 (stereo not given) | – | inactive | –
2500 nM | CC(=O)NC(CNC(=O)Nc1c(C(C)C)cccc1C(C)C)c1ccccc1 (stereo not given) | – | inactive | –
530 nM | CC(C)c1cccc(C(C)C)c1NC(=O)NCC(NC(=O)c1ccccc1)c1ccccc1 (stereo not given) | – | inactive | –
110 nM | CCCCCCCCCCCCNCC(CNC(=O)Nc1c(C(C)C)cccc1C(C)C)c1ccccc1 (racemic) | -54% | – | Change (Rattus norvegicus [7]): inactive
650 nM | CCCCCCC(=O)NCC(CNC(=O)Nc1c(C(C)C)cccc1C(C)C)c1ccccc1 (stereo not given) | – | inactive | –
– | CC(C)c1cccc(C(C)C)c1NC(=O)NCC(NCc1ccc(CN(C)C)cc1)c1ccccc1 (single isomer, unassigned; (-)) | -57% | – | IC50 [8]: 170 nM
17 nM | CC(C)c1cccc(C(C)C)c1NC(=O)NCC1(c2ccccc2)CCCC1 | -38% | – | Change (Rattus norvegicus [1]): -12%; Change (Rattus norvegicus [2]): -7%
4200 nM | CC(C)c1cccc(C(C)C)c1NC(=O)NCC(NC(=O)CCCCCN(C)C)c1ccccc1 (stereo not given) | – | inactive | –
380 nM | COCCCCCC(=O)NC(CNC(=O)Nc1c(C(C)C)cccc1C(C)C)c1ccccc1 (stereo not given) | – | inactive | –
– | CC(C)c1cccc(C(C)C)c1NC(=O)NCC1(c2ccc(N(C)C)cc2)CCCC1 [NEVANIMIBE] | – | – | Change (Rattus norvegicus [9]): 200%; Change (Rattus norvegicus [2]): -62%
400 nM | CC(C)=CCCC(C)CC(=O)NC(CNC(=O)Nc1c(C(C)C)cccc1C(C)C)c1ccccc1 (stereo not given) | – | inactive | –
1900 nM | CC(C)c1cccc(C(C)C)c1NC(=O)NCC(CNC(=O)c1ccccc1)c1ccccc1 (stereo not given) | – | inactive | –
81 nM | CCCCCCCCCCCCCCCC(=O)NC(CNC(=O)Nc1c(C(C)C)cccc1C(C)C)c1ccccc1 (stereo not given) | – | inactive | –
2600 nM | COC(=O)CCCCC(=O)NC(CNC(=O)Nc1c(C(C)C)cccc1C(C)C)c1ccccc1 (stereo not given) | – | inactive | –
79 nM | CCCCCCCCCCCC(=O)NCC(CNC(=O)Nc1c(C(C)C)cccc1C(C)C)c1ccccc1 (stereo not given) | – | inactive | –
120 nM | CCCCCCCCCCCCCCCCNC(CNC(=O)Nc1c(C(C)C)cccc1C(C)C)c1ccccc1 (racemic) | – | inactive | –
83 nM | CCCCCCCCCCNC(CNC(=O)Nc1c(C(C)C)cccc1C(C)C)c1ccccc1 (racemic) | -38% | – | –
